Tests used:
[1] = test system: Mus musculus; assay: Cognition enhancing effect in ICR mouse model of acute Alzheimer's disease assessed as reversal of amyloid beta (1 to 42)-induced cognitive deficit by measuring spatial working memory at 30 mg/kg, ip daily for 6 days measured on day 7 by Y maze spontaneous alteration test relative to control; format: functional
How it was run: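 Male ICR mice (6 weeks, 30–33 g) received Aβ1-42 500 pmol ICV in 10% DMSO/PBS. Compound in 20% cyclodextrin was given at 30 mg/kg daily for 6 days (n = 7 per group). One day later, each mouse explored a three-arm Y-maze for 8 min, and the sequence of arm entries was used to calculate % spontaneous alternation.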

[2] = Ratio of drug level in brain to plasma in Sprague-Dawley rat at 10 mg/kg, iv at 2 hrs post dose by LC-MS/MS analysis; format: ADME, organism-based; conditions: brain and plasma, read-out: BPR
How it was run: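 After intravenous dosing at 10 mg/kg in male SD rats, brain and plasma were sampled at 2 h. Each was mixed with carbamazepine internal standard in acetonitrile and analysed by LC-MS/MS.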

[3] = Volume of distribution at steady state in Sprague-Dawley rat at 10 mg/kg, iv by LC-MS/MS analysis; format: ADME, organism-based; conditions: in vivo, read-out: Vdss
How it was run: (§1)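 Male SD rats, 8 weeks old, given 10 mg/kg intravenously (n = 4). Plasma mixed with carbamazepine internal standard in acetonitrile, vortexed, centrifuged at 10,000×g, and the supernatant analysed by LC-MS/MS. Parameters reported as mean ± SD.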

[4] = Auc (0 to infinity) in Sprague-Dawley rat at 10 mg/kg, iv by LC-MS/MS analysis; format: ADME, organism-based; parameters: dose 10 mg/kg, time infinity, route intravenous; conditions: in vivo; how it was run: as §1
[5] = Tmax in Sprague-Dawley rat at 10 mg/kg, po by LC-MS/MS analysis; format: ADME, organism-based; conditions: in vivo
How it was run: (§2)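 Male SD rats, 8 weeks old, acclimatised at least 1 week; compound dissolved at 10 mg/2 mL in N-methyl-2-pyrrolidone/Tween80/water (1:2:7) by 5 min sonication, given 10 mg/kg by oral gavage at 2 mL/kg (n = 5). Heart-puncture blood drawn at 30 min and 3 h, plasma spun and stored at -70 °C. Samples mixed with carbamazepine internal standard in acetonitrile and assayed by LC-MS/MS.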

[6] = Oral bioavailability in Sprague-Dawley rat at 10 mg/kg by LC-MS/MS analysis; format: ADME, organism-based; conditions: in vivo; how it was run: as §2
[7] = target: Translocator protein (Mus musculus) (UniProt P50637); assay: Inhibition of TSPO in mouse HT22 cells assessed as inhibition of amyloid beta (1 to 42)-induced toxicity at 5 uM after 24 hrs by MTT assay relative to control; format: cell-based; conditions: HT-22
How it was run: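 HT22 cells at 5000 per well were treated with compound (5 µM), with or without Aβ1-42 (5 µM), for 24 h at 37 °C. MTT was added for 2 h, then solubilising solution (10% Triton X-100 in isopropanol with 0.1 M HCl) for 2 h more. Absorbance read at 560 nm; % inhibition normalised to vehicle, and viability taken from compound-only wells.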

[8] = test system: Mus musculus; assay: Reversal of coginitive deficit in double APP/PS1 transgenic Alzheimer's disease mouse model assessed as increase in freezing response at 30 mg/kg, po daily for 1 month by contextual fear conditioning test; format: functional
[9] = target: CYP2C19 (Homo sapiens, UniProt P33261); assay: Inhibition of recombinant human CYP2C19 expressed in baculosomes coexpressing rabbit NADPH-P450 reudctase assessed as residual activity at 10 uM preincubated for 5 mins followed by substrate and NADP+ addition measured after 20 mins by fluorescence assay relative to control; format: ADME; conditions: read-out: Activity
How it was run: (§3)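 Vivid CYP450 kit: recombinant human CYP isozyme in Baculosomes with rabbit NADPH-P450 reductase, plus regeneration system (3.3 mM glucose-6-phosphate, 0.3 U/mL G6PDH in 100 mM potassium phosphate, pH 8.0). Mixture preincubated with sample for 5 min at 37 °C. Vivid substrate and 0.1 mM NADP+ were then added, and remaining activity read by fluorescence after 20 min.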

[10] = target: Translocator protein (Rattus norvegicus, UniProt P16257); assay: Displacement of [3H]PK11195 from TSPO in Sprague-Dawley rat cerebral cortex membranes after 60 mins by microbeta liquid scintillation counting method; parameters: species or system Membrane
[11] = MRT in Sprague-Dawley rat at 10 mg/kg, iv by LC-MS/MS analysis; format: ADME, organism-based; conditions: in vivo; how it was run: as §1
[12] = AUClast in Sprague-Dawley rat at 10 mg/kg, iv by LC-MS/MS analysis; format: ADME, organism-based; parameters: dose 10 mg/kg, route intravenous, time 0 - last; conditions: in vivo; how it was run: as §1
[13] = AUClast in Sprague-Dawley rat at 10 mg/kg, po by LC-MS/MS analysis; format: ADME, organism-based; parameters: dose 10 mg/kg, route oral, time 0 - last; conditions: in vivo; how it was run: as §2
[14] = Drug excretion in Sprague-Dawley rat at 10 mg/kg, iv by LC-MS/MS analysis; format: ADME, organism-based; conditions: in vivo, read-out: Drug excretion
[15] = Terminal half life in Sprague-Dawley rat at 10 mg/kg, po by LC-MS/MS analysis; format: ADME, organism-based; conditions: in vivo, read-out: beta t1/2; how it was run: as §2
[16] = Drug excretion in Sprague-Dawley rat at 10 mg/kg, po by LC-MS/MS analysis; format: ADME, organism-based; conditions: in vivo, read-out: Drug excretion
[17] = target: Voltage-gated inwardly rectifying potassium channel KCNH2 (Homo sapiens, UniProt Q12809); assay: Inhibition of human ERG expressed in CHOK1 cells by automated patch clamp method; format: cell-based, CHO-K1
[18] = Cytotoxicity against mouse HT22 cells assessed as cell viability at 5 uM after 24 hrs by MTT assay relative to control; format: toxicity, HT-22; conditions: read-out: Activity
How it was run: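 MTT was added for 2 h, then solubilising solution (10% Triton X-100 in isopropanol with 0.1 M HCl) for 2 h more. Absorbance read at 560 nm; % inhibition normalised to vehicle, and viability taken from compound-only wells.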

[19] = target: CYP2C9 (Homo sapiens, UniProt P11712); assay: Inhibition of recombinant human CYP2C9 expressed in baculosomes coexpressing rabbit NADPH-P450 reudctase assessed as residual activity at 10 uM preincubated for 5 mins followed by substrate and NADP+ addition measured after 20 mins by fluorescence assay relative to control; format: ADME; conditions: read-out: Activity; how it was run: as §3
[20] = target: Translocator protein (Mus musculus) (UniProt P50637); assay: Inhibition of TSPO in mouse HT22 cells assessed as protection against amyloid beta (1 to 42)-induced mitochondrial membrane potential loss by measuring recovery of mitochondrial membrane potential at 5 uM preincubated for 10 mins followed by amyloid beta (1 to 42) addition measured every 1 hr for 3 hrs by JC1 staining based fluorescence assay relative to control; format: cell-based; parameters: scale not given: the % may be the effect or the level left; conditions: HT-22
How it was run: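 HT22 cells at 30,000 per well were loaded with 7.5 µM JC-1 in phenol red-free Opti-MEM for 1 h 15 min at 37 °C, then washed. Cells were treated with compound (5 µM) and Aβ1-42 (5 µM); vehicle wells received DMSO. Green (485/535) and red (560/595) fluorescence were read hourly for 3 h. Recovery was normalised between Aβ-damaged (0%) and normal (100%) ratio.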

[21] = AUC (0 to infinity) in Sprague-Dawley rat at 10 mg/kg, po by LC-MS/MS analysis; format: ADME, organism-based; parameters: dose 10 mg/kg, route oral, time infinity; conditions: in vivo; how it was run: as §2
[22] = target: Translocator protein (Homo sapiens, UniProt P30536); assay: Binding affinity to recombinant human TSPO by SPR assay
How it was run: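 Biacore T200 at 25 °C with recombinant human TSPO (18 kDa) amine-coupled to a CM5 chip in 10 mM sodium acetate pH 4.5, giving 4000–6000 RU. Compounds from 10 mM DMSO stocks were diluted in PBS-P; running buffer held 1.0% DMSO. Five concentrations, 0.01–5 µM, were injected at 50 µL/min (120 s contact, 300 s dissociation), with blanks and regeneration. KD reported.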

Sequence of Translocator protein (Rattus norvegicus, UniProt P16257) (P16257 whole entry, looked up): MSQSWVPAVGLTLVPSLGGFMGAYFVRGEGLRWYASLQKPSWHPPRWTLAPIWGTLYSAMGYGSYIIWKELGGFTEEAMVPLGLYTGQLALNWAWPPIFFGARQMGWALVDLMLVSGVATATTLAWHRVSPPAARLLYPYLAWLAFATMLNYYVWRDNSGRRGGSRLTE
Sequence of Translocator protein (Mus musculus) (P50637 whole entry, looked up): as the sequence (P16257 whole entry, looked up) above, with S2P, Q3E, I67V, E77D, V110A, M113L, M149V, T168P counted along it
Sequence of Voltage-gated inwardly rectifying potassium channel KCNH2 (Q12809 whole entry): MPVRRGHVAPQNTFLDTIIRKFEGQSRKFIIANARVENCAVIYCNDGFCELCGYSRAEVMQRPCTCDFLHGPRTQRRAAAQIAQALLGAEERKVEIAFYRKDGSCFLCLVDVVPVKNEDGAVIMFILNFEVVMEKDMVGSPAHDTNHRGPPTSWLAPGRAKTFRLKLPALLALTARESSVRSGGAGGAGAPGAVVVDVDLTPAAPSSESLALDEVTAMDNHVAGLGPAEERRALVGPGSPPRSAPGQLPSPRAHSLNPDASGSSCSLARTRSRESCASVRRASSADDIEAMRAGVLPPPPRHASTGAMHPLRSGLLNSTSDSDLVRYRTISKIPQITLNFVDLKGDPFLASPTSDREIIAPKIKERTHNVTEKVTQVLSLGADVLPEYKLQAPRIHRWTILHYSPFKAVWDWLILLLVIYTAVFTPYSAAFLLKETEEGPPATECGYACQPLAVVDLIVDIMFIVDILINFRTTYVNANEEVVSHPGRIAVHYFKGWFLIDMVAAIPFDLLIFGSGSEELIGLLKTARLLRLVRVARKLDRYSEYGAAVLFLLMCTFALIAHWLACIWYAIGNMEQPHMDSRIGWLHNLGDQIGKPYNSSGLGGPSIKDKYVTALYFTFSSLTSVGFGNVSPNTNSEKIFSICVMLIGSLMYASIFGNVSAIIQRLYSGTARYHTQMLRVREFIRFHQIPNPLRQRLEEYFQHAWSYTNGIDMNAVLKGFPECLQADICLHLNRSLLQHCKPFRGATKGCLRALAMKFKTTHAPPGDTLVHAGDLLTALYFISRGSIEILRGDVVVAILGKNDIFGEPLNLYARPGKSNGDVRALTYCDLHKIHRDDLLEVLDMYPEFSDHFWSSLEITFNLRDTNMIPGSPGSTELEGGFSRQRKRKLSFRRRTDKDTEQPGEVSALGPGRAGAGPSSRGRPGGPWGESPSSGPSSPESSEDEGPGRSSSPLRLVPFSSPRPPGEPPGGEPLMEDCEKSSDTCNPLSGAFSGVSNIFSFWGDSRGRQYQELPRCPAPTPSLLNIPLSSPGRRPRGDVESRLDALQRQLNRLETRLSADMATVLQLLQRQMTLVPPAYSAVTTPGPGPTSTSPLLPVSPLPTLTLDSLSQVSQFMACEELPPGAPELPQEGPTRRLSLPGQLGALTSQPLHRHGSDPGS
Sequence of Translocator protein (Homo sapiens, UniProt P30536) (P30536 whole entry): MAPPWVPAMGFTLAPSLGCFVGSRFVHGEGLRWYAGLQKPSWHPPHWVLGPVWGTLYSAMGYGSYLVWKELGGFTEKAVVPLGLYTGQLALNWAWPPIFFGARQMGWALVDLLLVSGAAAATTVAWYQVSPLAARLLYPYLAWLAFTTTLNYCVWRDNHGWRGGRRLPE
Sequence of CYP2C19 (P33261 whole entry): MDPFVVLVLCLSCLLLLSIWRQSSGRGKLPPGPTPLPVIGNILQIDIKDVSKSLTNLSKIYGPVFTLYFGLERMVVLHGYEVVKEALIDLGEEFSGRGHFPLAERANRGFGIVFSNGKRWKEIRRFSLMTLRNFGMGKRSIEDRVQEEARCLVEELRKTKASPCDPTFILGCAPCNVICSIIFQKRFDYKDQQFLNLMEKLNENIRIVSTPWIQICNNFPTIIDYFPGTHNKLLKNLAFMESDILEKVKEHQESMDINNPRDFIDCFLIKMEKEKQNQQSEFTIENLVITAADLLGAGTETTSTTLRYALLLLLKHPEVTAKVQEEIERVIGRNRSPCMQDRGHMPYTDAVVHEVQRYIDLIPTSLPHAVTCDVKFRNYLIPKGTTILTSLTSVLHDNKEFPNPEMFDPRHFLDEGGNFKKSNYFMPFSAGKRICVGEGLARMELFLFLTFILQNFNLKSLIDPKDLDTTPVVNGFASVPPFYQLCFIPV
Sequence of CYP2C9 (P11712 whole entry): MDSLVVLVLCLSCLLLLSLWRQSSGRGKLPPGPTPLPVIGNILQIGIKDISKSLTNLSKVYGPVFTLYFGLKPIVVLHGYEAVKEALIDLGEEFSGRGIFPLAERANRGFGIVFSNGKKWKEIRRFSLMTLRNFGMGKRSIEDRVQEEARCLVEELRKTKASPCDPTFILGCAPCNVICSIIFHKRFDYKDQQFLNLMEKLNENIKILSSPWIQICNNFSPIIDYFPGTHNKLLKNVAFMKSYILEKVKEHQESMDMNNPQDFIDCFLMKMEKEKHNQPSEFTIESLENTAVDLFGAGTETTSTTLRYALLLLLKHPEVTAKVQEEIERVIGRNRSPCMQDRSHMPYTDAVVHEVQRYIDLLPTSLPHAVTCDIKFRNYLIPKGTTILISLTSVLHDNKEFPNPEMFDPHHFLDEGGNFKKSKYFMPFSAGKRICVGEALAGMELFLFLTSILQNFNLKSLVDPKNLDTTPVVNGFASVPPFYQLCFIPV

Cc1ccc(C(C)C)cc1NC(=O)Cn1c(Cc2c(Cl)cccc2Cl)nc2ccccc21
Activity [1]: 72%
Kp at 2 h [2]: 2.88
Vd [3]: 6.21 L/kg
AUC(0-inf) [4]: 1.85 µg·h/mL
Tmax [5]: 0.55 h
bioavailability [6]: 3.7%
inhibition [7]: 30%
Activity [8]: 12%
activity at 20 min, 10 µM [9]: 57.3%
IC50 [10]: 0.0743 µM
Ki [10]: 0.0228 µM
MRT [11]: 1.12 h
AUC(0-t) [12]: 1.75 µg·h/mL
AUC(0-t) [13]: 0.128 µg·h/mL
dose excreted [14]: 0.03%
half-life [15]: 1.49 h
dose excreted [16]: 0.01%
IC50 [17]: > 100 µM
viability at 24 h, 5 µM [18]: 88 to 109%
activity at 20 min, 10 µM [19]: 54.7%
Activity [20]: 74%
AUC(0-inf) [21]: 0.136 µg·h/mL
Kd [22]: 0.108 µM

Source: ChEMBL document CHEMBL3877298, “Discovery of benzimidazole derivatives as modulators of mitochondrial function: A potential treatment for Alzheimer's disease” (Eur J Med Chem, 2017)
